Compound activity deposited in PubChem by several laboratories.
Rows were chosen to be rich in hits. Some 5.6% of all compounds tested hit in one or more screens of this group.
CHOP inh: blocks CHOP induction under ER stress; CHO-K1 CHOP-promoter luciferase, tunicamycin-induced, 15-18 h; inhibition, % at 10 µM; 3.8% of 220,000 active;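 active = compounds that reduced the stress-induced luciferase reporter signal by more than about 70% of percent inhibition, limit read from the data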
aDG glyco up: alpha-DG glycosylation activation; Pro5-aDG cells, alpha-DG glycosylation AlphaScreen (IIH6); 0% Pro5, 100% B10-LARGE cell signal; activation, % at 10 µM; 0.22% of 360,000 active;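 active = activation of at least 8% versus controls, or a plate z-score of at least 8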;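 note: Pro5 are CHO cells carrying HIG-tagged alpha-DG that lacks glycosylation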
CHOP UPR activ: activators of apoptotic arm of unfolded protein response (CHOP); CHO-CHOP luciferase reporter, UPR activation, luminescence; percent of tunicamycin response over DMSO baseline; AID 449763; 0.34% of 330,000 active; activation, % at 10 µM;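 active = at 10 µM dose, activation of 40% or more, normalized to positive control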
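assay system = CHO CHOP reporter cells | amount = 500 CHO-CHOP cells per well | buffer or medium = F12 with 10% FBS | incubation = 16-18 h cell attachment, then 6 h compound exposure, 37 °C | detection = luminescence read with Steady-Glo | read-out = percent activation relative to tunicamycin control | controls = tunicamycin high control, DMSO low control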
NR3A LBD binder: NR3A (human) ligand-binding domain modulation. NR3A LBD differential scanning fluorimetry, Tm shift; 0% = protein alone, 100% = glycine-bound protein. AID 1259313. 2.5% of 340,000 active. Tm shift relative to glycine control, % at 25 µM;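 active = melting temperature shift of at least 10% of the positive control shift, at one fixed dose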
XBP1 UPR activ: activators of adaptive arm of unfolded protein response (XBP1). 0.33% of 330,000 active. activation, % at 20 µM. AID 463104. CHO-XBP1 luciferase reporter, IRE1-XBP1 UPR activation, luminescence; percent of tunicamycin response, DMSO as zero;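 active = versus positive control, 20 µM dose yields 30% or more activation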
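Material – CHO cell line with stable XBP1 luciferase reporter · Buffer or medium – F12 plus 10% FBS · Compound – single point, 20 µM final compound, 1% DMSO · Schedule – 16-18 h cell attachment at 37 °C, then 6 h compound exposure · Signal – Steady-Glo luminescence read · Benchmarks – high control tunicamycin 10 µg/mL final, low control DMSO vehicle only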
MPTP block: inhibitors of mitochondrial permeability transition pore; isolated mouse mitochondria, Ca2+ swelling absorbance, 30 min; inhibition, % at 10 µM; 1.4% of 360,000 active;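 active = inhibition of 50% or more, scaled per plate between neutral and stimulator controls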
CHOP confirm: confirmation of CHOP induction inhibitors. CHO-CHOP promoter luciferase reporter, tunicamycin-induced, luminescence. 45% of 2,100 active. AID 504437. shares compounds with CHOP inh. inhibition, % at 10 µM;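 active = mean of three repeat readings of reporter signal inhibition above a set limit, cut at about 70% in these data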
Hits are given with their value.

Screening O=C(NCc1ccc(F)cc1)c1cc2c(s1)CCCC2 returned CHOP inh inactive, aDG glyco up inactive, CHOP UPR activ inactive, NR3A LBD binder inactive, XBP1 UPR activ inactive and MPTP block inactive.
Screening COc1ccc(-n2nc3c(c2NC(=O)c2ccc4c(c2)OCO4)CS(=O)(=O)C3)cc1 returned aDG glyco up inactive, CHOP UPR activ inactive, NR3A LBD binder inactive, XBP1 UPR activ inactive and MPTP block inactive.
`COc1ccc(S(=O)(=O)c2snnc2C)cc1` gave aDG glyco up inactive, CHOP UPR activ inactive, NR3A LBD binder inactive, XBP1 UPR activ inactive and MPTP block inactive.
Screening CC1(C)CC(C)(O)P(=O)(c2ccccc2)O1 (stereo not given) returned CHOP inh inactive, aDG glyco up inactive, CHOP UPR activ inactive, NR3A LBD binder inactive, XBP1 UPR activ inactive and MPTP block inactive.
CN(C(=O)COC(=O)c1ccc([N+](=O)[O-])cc1N)c1ccccc1 was read as CHOP inh inactive, aDG glyco up inactive, CHOP UPR activ inactive, NR3A LBD binder inactive, XBP1 UPR activ inactive and MPTP block inactive.
CSc1ccc(CN2CCC(Oc3ccc(C(=O)N4CCCC4)cc3)CC2)cc1 was read as aDG glyco up inactive, CHOP UPR activ inactive, NR3A LBD binder inactive, XBP1 UPR activ inactive and MPTP block inactive.
Screening Cc1cc2c([nH]c3ccccc32)c2c1OC(C)(C)C=C2 returned CHOP inh 98, aDG glyco up inactive, CHOP UPR activ inactive, NR3A LBD binder 16, XBP1 UPR activ inactive, MPTP block inactive and CHOP confirm 97.
CC(C)Cn1c(=O)c2ccccc2n2c(SCC(=O)N3c4ccccc4CC3C)nnc12 (stereo not given) was read as CHOP inh 98, aDG glyco up inactive, CHOP UPR activ inactive, NR3A LBD binder 20, XBP1 UPR activ inactive, MPTP block inactive and CHOP confirm 85.
Screening CN(C)C(=O)c1cccc(-c2cccc(-c3nc(C(=O)NCc4ccccc4)cc4c3[C@@H](CCO)N(S(=O)C(C)(C)C)C4)c2)c1 (stereo not given in full) returned aDG glyco up inactive and MPTP block inactive.
Screening Nc1cccc2c1C(=O)N(C(=O)/C=C/c1ccc(F)cc1)C2=O returned CHOP inh 103, aDG glyco up inactive, CHOP UPR activ inactive, NR3A LBD binder inactive, XBP1 UPR activ inactive, MPTP block inactive and CHOP confirm inactive.
For O=C(c1ccccc1)c1cc(Cl)ccc1N1C(=O)C=CC1=O the results were CHOP inh 106, aDG glyco up inactive, NR3A LBD binder inactive, MPTP block inactive and CHOP confirm inactive.
Screening O=Cc1cccc(OC(=O)c2ccc(Cl)cc2Cl)c1 returned CHOP inh 101, CHOP UPR activ inactive, XBP1 UPR activ inactive and CHOP confirm inactive.
COc1cc(/C=C/C(=O)O)cc(S(=O)(=O)Nc2ccc(S(=O)(=O)N3CCCCC3)cc2)c1OC was read as aDG glyco up inactive, CHOP UPR activ inactive, NR3A LBD binder inactive, XBP1 UPR activ inactive and MPTP block inactive.
For CCCc1cc(C(=O)Nc2cc(Br)ccc2O)no1 the results were aDG glyco up inactive, CHOP UPR activ inactive, NR3A LBD binder inactive, XBP1 UPR activ inactive, MPTP block inactive and CHOP confirm inactive.
C=C(C)COc1ccc(-c2n[nH]c(C)c2Oc2ccccc2OC)c(O)c1 was read as CHOP inh 107, aDG glyco up inactive, CHOP UPR activ inactive, NR3A LBD binder inactive, XBP1 UPR activ inactive, MPTP block inactive and CHOP confirm 115.
Screening CC(C)c1ccc(CC(C)C2C3=C(CCCC3=O)OC3=C2C(=O)CCC3)cc1 (stereo not given) returned CHOP inh 104, aDG glyco up inactive, CHOP UPR activ inactive, NR3A LBD binder inactive, XBP1 UPR activ inactive, MPTP block inactive and CHOP confirm inactive.
CCOC(=O)C1CCCCN1Cc1ccc(F)c(Br)c1 (stereo not given) was read as CHOP inh 106, aDG glyco up inactive, CHOP UPR activ inactive, NR3A LBD binder inactive, XBP1 UPR activ inactive, MPTP block inactive and CHOP confirm inactive.
